High-throughput results (PubChem BioAssay)
Neddyl block – inhibitors of human cullin neddylation | P61081+Q13564 | inhibition, % at 25 µM | AID 651699 | TR-FRET cullin neddylation, biochemical | 0.58% of 360,000 active; in the data active = inhibition above about 36%
Tb MetRS inh – Trypanosoma brucei MetRS inhibition | purified T. brucei MetRS, ATP depletion, Kinase-Glo luminescence | 0.4% of 360,000 active | inhibition, % at 11.9 µM;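 active = inhibition above a per-plate cutoff of the control wells' mean inhibition plus 3 SD, cut at about 5.5% in these data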;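 note: 0% = DMSO wells median and 100% = median of wells with control inhibitor compound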
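technique = Kinase-Glo luminescence, ATP depletion format | system = purified MetRS (methionyl-tRNA synthetase) enzyme from Trypanosoma brucei | timing = 15 min preincubation, 2 h reaction, all 25 °C | evaluation = percent inhibition versus plate control medians | dosing = single dose, 11.9 µM final nominal, 0.9% final DMSO | also added = substrates ATP, L-methionine and bulk Escherichia coli tRNA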
CSN deneddyl inh – blocks human CSN-mediated cullin deneddylation; Q92905; 0.38% of 360,000 active; Purified CSN, SCF-Nedd8-OG deneddylation, fluorescence polarization; inhibition, % at 12.5 µM;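 active = pattern-corrected inhibition above about 35%, with an unprinted fluorescence ratio check between 0.5 and 1.5, limit read from the data, passing the limit was not always enough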;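 note: 0% = enzyme with substrate and 100% = substrate without enzyme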
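Material: human Csn5 produced in HEK293T cells; Input: enzyme 0.24 nM; Reagent: SCFSkp2-Nedd8OG substrate at 10 nM final; Dosing: 12.5 µM compound; Incubation: 90 min reaction at room temperature; Detection: fluorescence polarization of the substrate; Evaluation: % inhibition of substrate cleavage by Csn5; Control set: substrate-only high control, full reaction low control.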
PREPL inhibitor – inhibits the human prolyl oligopeptidase-like enzyme. inhibition, % at 5.96 µM. 0.68% of 320,000 active. recombinant PREPL, fluorescence polarization activity-based probe. AID 2751. Q4J6C6;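 note: 0% = enzyme with DMSO and 100% = wells lacking enzyme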
HNF4A DNA FP – change in binding of human HNF4 alpha to DNA; P41235; HNF4a-FITC DNA binding, fluorescence polarization, 1 h; activity change, % at 10 µM; 0.3% of 360,000 active; AID 1224865; in the data active = activity change above about 30%, passing the limit was not always enough
Rpn11 inh – blocks the human proteasome subunit Rpn11; O00487; human 26S proteasome, Ub4-pepOG fluorescence polarization; 20S core pre-blocked with epoxomicin; inhibition, % at 20 µM; 0.59% of 360,000 active; AID 588493;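 active = inhibition at 20 µM, scaled to each plate's controls, above about 33%, limit read from the data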
Target sequence (O00487 whole entry, looked up): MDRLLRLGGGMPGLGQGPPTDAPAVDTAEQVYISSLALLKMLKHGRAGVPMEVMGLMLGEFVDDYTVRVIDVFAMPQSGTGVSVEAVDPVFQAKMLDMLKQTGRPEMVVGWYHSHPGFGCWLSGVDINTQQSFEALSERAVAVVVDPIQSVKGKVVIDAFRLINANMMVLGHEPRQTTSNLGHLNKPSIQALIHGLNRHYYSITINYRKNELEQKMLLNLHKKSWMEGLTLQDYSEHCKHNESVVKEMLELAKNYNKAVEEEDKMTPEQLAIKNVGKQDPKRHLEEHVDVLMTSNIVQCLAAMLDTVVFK
PREPL confirm – human PREPL inhibition, confirmation | recombinant PREPL, fluorescence polarization activity probe | inhibition, % at 5.96 µM | 67% of 2,000 active | shares compounds with PREPL inhibitor;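 note: 0% = protein with DMSO and 100% = wells lacking protein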
* marks the source's active call; other numbers are inactive results. Most compounds without a hit are left out; they make up all but 2.4% or so of the library. Cut-off read from the data, not from the text of the source, unless noted: active = inhibition above about 43%; inactive = the rest.

Screening O=C(c1c[nH]c2ccccc12)N1CCN(c2ccccc2)CC1 returned Neddyl block -5, Tb MetRS inh 0, CSN deneddyl inh 0, PREPL inhibitor 6, HNF4A DNA FP 11 and Rpn11 inh 21.
`CCCc1cc(=O)oc2c(C)c(OCC(=O)NCCN3CCOCC3)ccc12` gave Neddyl block 29, Tb MetRS inh -1, CSN deneddyl inh 3, PREPL inhibitor 4, HNF4A DNA FP -1 and Rpn11 inh 2.
`O=C(NCCc1c[nH]c2ccccc12)C(=O)NCC(c1cccnc1)N1CCN(c2ccccc2)CC1` (centres undefined) gave Neddyl block -1, Tb MetRS inh 0, CSN deneddyl inh -2, PREPL inhibitor 52*, HNF4A DNA FP -33, Rpn11 inh -6 and PREPL confirm 46*.
CC(C)(C)c1ccc(CC(=O)N2CCC2(C)C(=O)NS(=O)(=O)c2ccc3c(c2)CCO3)cc1 (centres undefined) was read as Neddyl block -5, Tb MetRS inh 0, CSN deneddyl inh -2, HNF4A DNA FP 4 and Rpn11 inh -7.
`COc1ccc(Cn2cc(CN3CC(N4CCCC4)CS3(=O)=O)nn2)cc1` (centres undefined) gave Neddyl block -5, Tb MetRS inh 0, CSN deneddyl inh -2 and HNF4A DNA FP -3.
For COC(=O)[C@]12CCCCC=C1N(Cc1ccccc1)C(=O)[C@H](CC(=O)NCCC(C)C)C2 the results were Neddyl block 2, Tb MetRS inh -1, CSN deneddyl inh -1 and HNF4A DNA FP -1.
Screening NNc1ncnc2sc3c(c12)CCC3 returned Neddyl block -1, Tb MetRS inh 0, CSN deneddyl inh 5, PREPL inhibitor 44*, HNF4A DNA FP -4, Rpn11 inh 3 and PREPL confirm 22.
O=C(O)c1ccc(Cl)c(NC(=O)C2CCCN2S(=O)(=O)c2cccc3nsnc23)c1 (centres undefined) was read as Neddyl block -28, Tb MetRS inh -1, CSN deneddyl inh -4, PREPL inhibitor 69*, HNF4A DNA FP -2, Rpn11 inh -4 and PREPL confirm 0.
For O=C(C1=C[C@@H](c2ccc(C(F)(F)F)cc2)C[C@@H](OCCCCO)O1)N1CCN(Cc2ccc3c(c2)OCO3)CC1 the results were Neddyl block -28, Tb MetRS inh 0, CSN deneddyl inh -3, PREPL inhibitor 70*, HNF4A DNA FP -1, Rpn11 inh 3 and PREPL confirm 60*.
For O=C(NC1CCCCC1)C(c1ccccc1)N(Cc1ccc2c(c1)OCO2)C(=O)c1cnsn1 (centres undefined) the results were Neddyl block -2, Tb MetRS inh 0, CSN deneddyl inh 1, PREPL inhibitor 46*, HNF4A DNA FP -5, Rpn11 inh -8 and PREPL confirm 33.
`NC(=O)[C@H]1CC2(CC(c3cccc(NC(=O)COc4ccc(Cl)cc4)c3)=NO2)CN1C(=O)Cc1ccc([N+](=O)[O-])cc1` (some centres undefined) gave Neddyl block -52, Tb MetRS inh 0, CSN deneddyl inh 1, PREPL inhibitor 49*, HNF4A DNA FP -5, Rpn11 inh -6 and PREPL confirm 50*.
Screening OCCc1ccc(NCCc2cccs2)cc1 returned Neddyl block 3, Tb MetRS inh 0, CSN deneddyl inh 0, HNF4A DNA FP -2 and Rpn11 inh -4.
CCN1C(=O)CC(c2ccccc2)N(C2CCCC2)c2nc(Nc3ccc(C(=O)NC4CCN(C)CC4)cc3OC)ncc21 (centres undefined) was read as Tb MetRS inh 0, CSN deneddyl inh 2, PREPL inhibitor 48*, HNF4A DNA FP 5, Rpn11 inh -8 and PREPL confirm 50*.
`COc1ccc(NC(=O)CCCc2nc3ccccc3c(=O)[nH]2)cc1Cl` gave Neddyl block -9, Tb MetRS inh 1, CSN deneddyl inh 0, PREPL inhibitor 5, HNF4A DNA FP -2 and Rpn11 inh -4.
